Measurements from ChEMBL document CHEMBL1649176, “Contribution of oxidative damage to antimicrobial lethality” (2009).
Values after ≈ are worked out from the molar mass of the structure shown. Active and inactive are the calls of the source. The calls are words filed in the database; no cut-off is given here.

What was measured:
Escherichia coli [1] = assay: Bactericidal activity against sodB gene-deficient Escherichia coli K-12 3145 after 2 hrs; type: functional, organism-based
Escherichia coli [2] = assay: Bactericidal activity against sodB gene-deficient Escherichia coli K-12 3145 at 0.4 ug/ml; type: functional, organism-based
Escherichia coli [3] = assay: Bactericidal activity against sodA gene-deficient Escherichia coli K-12 3144 at 0.4 ug/ml; type: functional, organism-based
Escherichia coli [4] = assay: Bactericidal activity against sodA gene-deficient Escherichia coli K-12 3144 after 2 hrs; type: functional, organism-based
Escherichia coli [5] = assay: Bactericidal activity against Escherichia coli K-12 BW25113 at 100 times MIC; type: functional, organism-based
Escherichia coli [6] = assay: Bactericidal activity against ahpC gene-deficient Escherichia coli K-12 3200 at 100 times MIC; type: functional, organism-based
Escherichia coli [7] = assay: Bactericidal activity against katG,katE gene-deficient Escherichia coli K-12 3201 at 100 times MIC; type: functional, organism-based
Escherichia coli [8] = assay: Bactericidal activity against katG gene-deficient Escherichia coli K-12 3157 at 100 times MIC; type: functional, organism-based
Escherichia coli [9] = assay: Antimicrobial activity against sodB gene-deficient Escherichia coli K-12 3145 by broth dilution method; type: functional
Summary of the method: (§1)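 Broth dilution in LB medium, about 10^5 bacteria per 1-ml tube, with drug concentrations rising in 50% increments. Tubes were incubated overnight at 37°C and read visually. MIC was the lowest concentration that prevented visible growth.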

Escherichia coli [10] = assay: Bactericidal activity against ahpC gene-deficient Escherichia coli K-12 3200 after 18 hrs; type: functional; details: K-12 3200, 18 h
Escherichia coli [11] = assay: Antimicrobial activity against ahpC gene-deficient Escherichia coli K-12 3200 by broth dilution method; type: functional; summary of the method: as §1
Escherichia coli [12] = assay: Bactericidal activity against katG gene-deficient Escherichia coli K-12 3157 after 18 hrs; type: functional; details: K-12 3157, 18 h
Escherichia coli [13] = assay: Antimicrobial activity against sodA gene-deficient Escherichia coli K-12 3144 by broth dilution method; type: functional; summary of the method: as §1
Escherichia coli [14] = assay: Bactericidal activity against katG,katE gene-deficient Escherichia coli K-12 3201 after 18 hrs; type: functional; details: K-12 3201, 18 h
Escherichia coli [15] = assay: Antimicrobial activity against sodB gene-deficient Escherichia coli K-12 DKsodB by broth dilution method; type: functional; summary of the method: as §1
Escherichia coli [16] = assay: Bactericidal activity against sodB gene-deficient Escherichia coli K-12 3145 after 18 hrs; type: functional; details: K-12 3145, 18 h
Escherichia coli [17] = assay: Bactericidal activity against sodA, sodB gene-deficient Escherichia coli K-12 3156 after 18 hrs; type: functional; details: K-12 3156, 18 h
Escherichia coli [18] = assay: Antimicrobial activity against sodA, sodB gene-deficient Escherichia coli K-12 3156 by broth dilution method; type: functional; summary of the method: as §1
Escherichia coli [19] = assay: Bactericidal activity against Escherichia coli K-12 BW25113 after 18 hrs; type: functional; details: K-12 BW25113, 18 h
Escherichia coli [20] = assay: Antimicrobial activity against katG gene-deficient Escherichia coli K-12 3157 by broth dilution method; type: functional; summary of the method: as §1
Escherichia coli [21] = assay: Antimicrobial activity against Escherichia coli K-12 BW25113 by broth dilution method; type: functional; summary of the method: as §1
Escherichia coli [22] = assay: Bactericidal activity against katE gene-deficient Escherichia coli K-12 3202 after 18 hrs; type: functional; details: K-12 3202, 18 h
Escherichia coli [23] = assay: Antimicrobial activity against katG,katE gene-deficient Escherichia coli K-12 3201 by broth dilution method; type: functional; summary of the method: as §1
Escherichia coli [24] = assay: Bactericidal activity against sodB gene-deficient Escherichia coli K-12 DK after 18 hrs; type: functional
Escherichia coli [25] = assay: Antimicrobial activity against katE gene-deficient Escherichia coli K-12 3202 by broth dilution method; type: functional; summary of the method: as §1
Escherichia coli [26] = assay: Bactericidal activity against sodA gene-deficient Escherichia coli K-12 3144 after 18 hrs; type: functional; details: K-12 3144, 18 h
Escherichia coli [27] = assay: Bactericidal activity against katG,katE gene-deficient Escherichia coli K-12 3201 after 2 hrs relative to wild-type; type: functional
Escherichia coli [28] = assay: Bactericidal activity against sodA, sodB gene-deficient Escherichia coli K-12 3156 at 0.4 ug/ml relative to wild-type; type: functional
Escherichia coli [29] = assay: Bactericidal activity against katG gene-deficient Escherichia coli K-12 3157 at 10 times MIC pretreated with 100 mM thiourea relative to wild-type; type: functional
Escherichia coli [30] = assay: Bactericidal activity against sodA, sodB gene-deficient Escherichia coli K-12 3156 after 2 hrs relative to wild-type; type: functional
Escherichia coli [31] = assay: Bactericidal activity against sodB gene-deficient Escherichia coli K-12 DKsodB after 2 hrs; type: functional, organism-based
Escherichia coli [32] = assay: Bactericidal activity against katG gene-deficient Escherichia coli K-12 3157 at 10 times MIC pretreated with 250 uM bipyridyl relative to wild-type; type: functional
Escherichia coli [33] = assay: Bactericidal activity against sodB gene-deficient Escherichia coli K-12 DKsodB at 0.4 ug/ml; type: functional, organism-based
Escherichia coli [34] = assay: Bactericidal activity against katG gene-deficient Escherichia coli K-12 3157 at 10 times MIC relative to wild-type; type: functional
Escherichia coli [35] = assay: Bactericidal activity against katG gene-deficient Escherichia coli K-12 3157 after 2 hrs pretreated with 100 mM thiourea relative to wild-type; type: functional
Escherichia coli [36] = assay: Bactericidal activity against katG gene-deficient Escherichia coli K-12 3157 after 2 hrs pretreated with 250 uM bipyridyl relative to wild-type; type: functional
Escherichia coli [37] = assay: Bactericidal activity against katG gene-deficient Escherichia coli K-12 3157 after 2 hrs relative to wild-type; type: functional
Escherichia coli [38] = assay: Bactericidal activity against katG,katE gene-deficient Escherichia coli K-12 3201 at 10 times MIC relative to wild-type; type: functional

Question: Which results are given for `CCn1cc(C(=O)O)c(=O)c2cc3c(cc21)OCO3`?
Answer: Activity (Escherichia coli [1]): Active; Activity (Escherichia coli [2]): Active; Activity (Escherichia coli [3]): Active; Activity (Escherichia coli [4]): Active

Question: `O=C(N[C@H](CO)[C@H](O)c1ccc([N+](=O)[O-])cc1)C(Cl)Cl` was tested. Which Activity (Escherichia coli [5]) did it give?
Answer: inactive

Question: What about the Activity (Escherichia coli [6]) of the same molecule?
Answer: inactive

Question: And the Activity (Escherichia coli [7])?
Answer: inactive

Question: What about the Activity (Escherichia coli [8]) of the same molecule?
Answer: inactive

Question: Which Activity (Escherichia coli [1]) does the source give for `O=C(O)c1cn(C2CC2)c2cc(N3CCNCC3)c(F)cc2c1=O` here?
Answer: Active

Question: What about the Activity (Escherichia coli [2]) of the same molecule?
Answer: Active

Question: What about the Activity (Escherichia coli [3]) of the same molecule?
Answer: Active

Question: And the Activity (Escherichia coli [4])?
Answer: Active

Question: For `CC1(C)S[C@@H]2[C@H](NC(=O)[C@H](N)c3ccccc3)C(=O)N2[C@H]1C(=O)O` [AMPICILLIN], which MIC (Escherichia coli [9]) is on record?
Answer: 15 µg/mL

Question: And the MBC (Escherichia coli [10])?
Answer: 40 µg/mL (≈ 114 µM)

Question: And the MIC (Escherichia coli [11])?
Answer: 15 µg/mL

Question: What about the MBC (Escherichia coli [12]) of the same molecule?
Answer: 80 µg/mL (≈ 229 µM)

Question: What about the MIC (Escherichia coli [13]) of the same molecule?
Answer: 15 µg/mL

Question: And the MBC (Escherichia coli [14])?
Answer: 80 µg/mL (≈ 229 µM)

Question: And the MIC (Escherichia coli [15])?
Answer: 15 µg/mL

Question: What about the MBC (Escherichia coli [16]) of the same molecule?
Answer: 80 µg/mL (≈ 229 µM)

Question: And the MBC (Escherichia coli [17])?
Answer: 20 µg/mL (≈ 57.2 µM)

Question: And the MIC (Escherichia coli [18])?
Answer: 15 µg/mL

Question: What about the MBC (Escherichia coli [19]) of the same molecule?
Answer: 80 µg/mL (≈ 229 µM)

Question: What about the MIC (Escherichia coli [20]) of the same molecule?
Answer: 15 µg/mL

Question: What about the MIC (Escherichia coli [21]) of the same molecule?
Answer: 15 µg/mL

Question: What about the MBC (Escherichia coli [22]) of the same molecule?
Answer: 80 µg/mL (≈ 229 µM)

Question: What about the MIC (Escherichia coli [23]) of the same molecule?
Answer: 30 µg/mL

Question: And the MBC (Escherichia coli [24])?
Answer: 80 µg/mL (≈ 229 µM)

Question: And the MIC (Escherichia coli [25])?
Answer: 15 µg/mL

Question: And the MBC (Escherichia coli [26])?
Answer: 80 µg/mL (≈ 229 µM)

Question: `c1ccc(-c2ccccn2)nc1` [DIPYRIDYL] was tested. Which MIC (Escherichia coli [9]) did it give?
Answer: 500 µM

Question: What about the MIC (Escherichia coli [11]) of the same molecule?
Answer: 500 µM

Question: And the MIC (Escherichia coli [13])?
Answer: 500 µM

Question: And the MIC (Escherichia coli [15])?
Answer: 500 µM

Question: What about the MIC (Escherichia coli [18]) of the same molecule?
Answer: 500 µM

Question: And the MIC (Escherichia coli [20])?
Answer: 500 µM

Question: What about the MIC (Escherichia coli [21]) of the same molecule?
Answer: 500 µM

Question: And the MIC (Escherichia coli [23])?
Answer: 500 µM

Question: And the MIC (Escherichia coli [25])?
Answer: 500 µM

Question: What does the source list for `NC[C@H]1O[C@H](O[C@H]2[C@H](O)[C@@H](O[C@H]3O[C@H](CO)[C@@H](O)[C@H](N)[C@H]3O)[C@H](N)C[C@@H]2N)[C@H](O)[C@@H](O)[C@@H]1O` [KANAMYCIN]?
Answer: MIC (Escherichia coli [9]): 0.6 µg/mL; MBC (Escherichia coli [10]): 10 µg/mL (≈ 20.6 µM); MIC (Escherichia coli [11]): 2.4 µg/mL; MBC (Escherichia coli [12]): 20 µg/mL (≈ 41.3 µM); MIC (Escherichia coli [13]): 0.6 µg/mL; MBC (Escherichia coli [14]): 20 µg/mL (≈ 41.3 µM); MIC (Escherichia coli [15]): 0.6 µg/mL; MBC (Escherichia coli [16]): 20 µg/mL (≈ 41.3 µM); MBC (Escherichia coli [17]): 10 µg/mL (≈ 20.6 µM); MIC (Escherichia coli [18]): 0.6 µg/mL; MBC (Escherichia coli [19]): 20 µg/mL (≈ 41.3 µM); MIC (Escherichia coli [20]): 0.6 µg/mL; MIC (Escherichia coli [21]): 0.6 µg/mL; MBC (Escherichia coli [22]): 20 µg/mL (≈ 41.3 µM); MIC (Escherichia coli [23]): 1.2 µg/mL; MBC (Escherichia coli [24]): 20 µg/mL (≈ 41.3 µM); MIC (Escherichia coli [25]): 0.6 µg/mL; MBC (Escherichia coli [26]): 20 µg/mL (≈ 41.3 µM)

Question: `CCn1cc(C(=O)O)c(=O)c2cc(F)c(N3CCNCC3)cc21` [NORFLOXACIN] was tested. Which “fold change (FC)” value (Escherichia coli [27]) did it give?
Answer: 10

Question: And the “fold change (FC)” value (Escherichia coli [28])?
Answer: 10

Question: And the Activity (Escherichia coli [1])?
Answer: Active

Question: What about the MIC (Escherichia coli [9]) of the same molecule?
Answer: 0.04 µg/mL

Question: What about the MBC (Escherichia coli [10]) of the same molecule?
Answer: 0.16 µg/mL (≈ 0.501 µM)

Question: And the MIC (Escherichia coli [11])?
Answer: 0.04 µg/mL

Question: And the Activity (Escherichia coli [2])?
Answer: Active

Question: And the Activity (Escherichia coli [3])?
Answer: Active

Question: And the MBC (Escherichia coli [12])?
Answer: 0.16 µg/mL (≈ 0.501 µM)

Question: What about the MIC (Escherichia coli [13]) of the same molecule?
Answer: 0.04 µg/mL

Question: And the MBC (Escherichia coli [14])?
Answer: 0.32 µg/mL (≈ 1 µM)

Question: What about the MIC (Escherichia coli [15]) of the same molecule?
Answer: 0.04 µg/mL

Question: And the MBC (Escherichia coli [16])?
Answer: 0.32 µg/mL (≈ 1 µM)

Question: What about the MBC (Escherichia coli [17]) of the same molecule?
Answer: 0.16 µg/mL (≈ 0.501 µM)

Question: And the MIC (Escherichia coli [18])?
Answer: 0.04 µg/mL

Question: What about the MBC (Escherichia coli [19]) of the same molecule?
Answer: 0.32 µg/mL (≈ 1 µM)

Question: What about the “fold change (FC)” value (Escherichia coli [29]) of the same molecule?
Answer: 10

Question: And the MIC (Escherichia coli [20])?
Answer: 0.04 µg/mL

Question: And the MIC (Escherichia coli [21])?
Answer: 0.04 µg/mL

Question: What about the “fold change (FC)” value (Escherichia coli [30]) of the same molecule?
Answer: 10

Question: What about the Activity (Escherichia coli [31]) of the same molecule?
Answer: Active

Question: And the MBC (Escherichia coli [22])?
Answer: 0.16 µg/mL (≈ 0.501 µM)

Question: What about the “fold change (FC)” value (Escherichia coli [32]) of the same molecule?
Answer: 10

Question: What about the Activity (Escherichia coli [33]) of the same molecule?
Answer: Active

Question: What about the MIC (Escherichia coli [23]) of the same molecule?
Answer: 0.08 µg/mL

Question: And the “fold change (FC)” value (Escherichia coli [34])?
Answer: 10

Question: What about the MBC (Escherichia coli [24]) of the same molecule?
Answer: 0.32 µg/mL (≈ 1 µM)

Question: What about the “fold change (FC)” value (Escherichia coli [35]) of the same molecule?
Answer: 10

Question: And the MIC (Escherichia coli [25])?
Answer: 0.04 µg/mL

Question: What about the “fold change (FC)” value (Escherichia coli [36]) of the same molecule?
Answer: 10

Question: And the Activity (Escherichia coli [4])?
Answer: Active

Question: What about the “fold change (FC)” value (Escherichia coli [37]) of the same molecule?
Answer: 10

Question: And the MBC (Escherichia coli [26])?
Answer: 0.32 µg/mL (≈ 1 µM)

Question: And the “fold change (FC)” value (Escherichia coli [38])?
Answer: 10
